MEKK2mut PB1 HTS: signal of MEK5 binding to mutant human MEKK2 PB1 domain | AID 1530 | percent response, % at 10 µM | bead flow cytometry, Alexa488-MEK5 binding to MEKK2 mutant | 0.35% of 290,000 active; in the data active = percent response above about 24%, passing the limit was not always enough
MEKK2wt PB1 HTS: raises or lowers MEK5 binding to wildtype human MEKK2 PB1 domain | Q9Y2U5 | AID 1531 | bead flow cytometry, Alexa488-MEK5 binding to MEKK2 WT; actives lie on both sides | 1.1% of 290,000 active | binding response (% of control), % at 10 µM; in the data active = binding response below about 67% or above about 130%
UBC13 inh: human UBC13 polyubiquitination inhibition. UBC13 polyubiquitin chain formation, TR-FRET. inhibition, % at 20 µM. 0.47% of 330,000 active. P61088. AID 485273; in the data active = inhibition above about 45%, passing the limit was not always enough
Target sequence (P61088 whole entry, looked up): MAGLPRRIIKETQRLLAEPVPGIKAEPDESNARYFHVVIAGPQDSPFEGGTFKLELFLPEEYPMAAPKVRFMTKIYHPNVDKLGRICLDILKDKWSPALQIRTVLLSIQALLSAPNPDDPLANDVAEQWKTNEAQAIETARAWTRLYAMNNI
Pemphigus Ab inh: blocks pemphigus antibody binding to human desmoglein-3 | P32926 | DSG3-coupled beads, scFv-anti-DSG3-GFP binding, flow cytometry; active compounds read low | binding (percent of control), % at 10 µM | 0.48% of 310,000 active;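 active = binding more than 3 SD below its plate's average and above zero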;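 note: hits lower antibody fragment binding to DSG3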
Apaf1 inhib: blocks human Apaf-1 apoptosome activity. reconstituted apoptosome caspase-3 activity, DEVD-Rh110 fluorescence. AID 489030. O14727. 0.71% of 330,000 active. inhibition, % at 20 µM; active = inhibition of at least 40% at 20 µM;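 note: plate controls were DMSO wells for no effect and DEVD-CHO caspase inhibitor wells for full effect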
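Material: reconstituted apoptosome with Apaf-1, cytochrome c, caspase-9, procaspase-3, dATP. Technique: Rh110 fluorescence intensity. Buffer or medium: pH 7.5 Hepes buffer with CHAPS, BSA, DTT. Times: 30 min plus 50 min, RT.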
MEKK3 PB1 HTS: MEKK3-MEK5 PB1 interaction, increase or decrease; 1.4% of 290,000 active; AID 1529; bead-based flow cytometry, Alexa488-MEK5 binding to MEKK3; actives lie on both sides; 0 = blocked by unlabeled MEK5, 100 = vehicle; binding response (% of control), % at 10 µM; Q99759;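 active = binding response more than 3 SD above or below the average of its plate-row segment, actives on both sides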;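 note: Alexa488 bead fluorescence after subtracting the streptavidin-only scavenger bead signal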
Apaf-1 inh conf2: Apaf-1 inhibition, single-dose confirmed; inhibition, % at 20 µM; reconstituted apoptosome, caspase-3 DEVD-Rh110 fluorescence; 25% of 1,800 active; shares compounds with Apaf1 inhib;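 active = mean inhibition of at least 40% at 20 µM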;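 note: plate controls were DMSO wells for no effect and DEVD-CHO caspase inhibitor control wells for full effect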
Rh110 interf inh: interferes with Rh110 fluorescence, flagging false Apaf-1 inhibitors | shares compounds with Apaf1 inhib | Rh110 fluorescence interference, quenched caspase reaction | activation (fluorescence interference), % at 20 µM | 1,800 tested, under 10 active;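 active = signal rise of 40% or more at 20 µM, treated as a fluorescence artifact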
Fluor interf inh: Apaf-1 inhibitor counter-screen fluorescence artifact. shares compounds with Apaf1 inhib. fluorescence interference counterscreen, Apaf-1 assay format. IC50, µM. 460 tested, under 10 active. AID 588538; call rule not given here
Active calls of the source: *; i = inactive; x = no result given; ! = not confirmed by another sample. Most compounds without a hit are left out; they make up all but 3.2% or so of the library.

SMILES	MEKK2mut PB1 HTS	MEKK2wt PB1 HTS	UBC13 inh	Pemphigus Ab inh	Apaf1 inhib	MEKK3 PB1 HTS	Apaf-1 inh conf2	Rh110 interf inh	others
CCN(c1ccccc1)S(=O)(=O)c1ccc(Cl)c(NC(=O)Nc2ccc(Cl)cc2C#N)c1	1	99	-9	95	40*	101	44*	-4	Fluor interf inh=>100
CC1CCN(C2=C(NS(=O)(=O)c3ccccc3)C(=O)c3ccccc3C2=O)CC1	3	96	-62	97	60*	101	34	6
CCOC(=O)C1Nc2ccccc2C2C(O)C(O)CC12 (stereo unspecified)	2	107	-27	93	66*	99	18	-7
Cc1ccccc1S(=O)Cc1ccc(C(=O)N2CCN(C3CCCCC3)CC2)o1 (stereo unspecified)	x	x	x	112	x	x	x	x
Cc1ccc2c(c1)C(C)CC(C)(C)N2C(=O)CN1CCN(C)CC1 (stereo unspecified)	4	117	-2	97	-16	115	x	x
CC(C)(C)OC(=O)N1CCCC(C(=O)Nc2ccc(C(=O)NCc3ccccc3)cc2)C1 (stereo unspecified)	x	x	x	98	x	x	x	x
O=[N+]([O-])c1ccc(O)c(C=NNc2ccc(S(=O)(=O)O)cc2)c1	x	x	x	91	x	x	x	x
CCOc1cc(C2C(C(C)=O)=C(O)C(=O)N2CCc2c[nH]c3ccccc23)ccc1O (stereo unspecified)	0	108	16	101	49*	126	12	9
COc1ccc(CNC(=O)CCn2c(C)csc2=O)cc1	x	x	5	95	-5	x	x	x
COc1cccc(Cn2c(N)c(C#N)c3nc4ccccc4nc32)c1OC	-2	96	-6	100	92*	107	11	8
N#Cc1c(N)n(CCOC(=O)c2cccc(Br)c2)c2nc3ccccc3nc12	1	100	-17	98	46*	103	20	11
COc1ccc(C(=O)N(CC2CCCO2)C(C(=O)NC2CCCC2)c2ccc(Cl)cc2)cc1OC (stereo unspecified)	1	99	-6	96	14	103	x	x
O=C(CCCCCN1C(=O)c2ccccc2C1=O)NC1CCCC1	4	103	8	x	-4	107	x	x
CCCCOc1ccc(C(C)NC(=O)CCS(=O)(=O)Cc2ccc(Cl)cc2)cc1 (stereo unspecified)	0	101	20	105	-4	89	x	x
COC(=O)c1ccc(CNC(=O)Cn2cnc3c(SC)nc(N)nc32)cc1	x	x	-5	102	0	x	x	x
O=C1C(Nc2ccccc2)=C(N2CCCCC2)C(=O)c2ccccc21	5	104	-45	108	93*	107	90*	-4	Fluor interf inh=>100
COCCNC(=O)c1c(N)n(-c2ccccc2)c2nc3ccccc3nc12	-2	102	-25	101	81*	101	24	6
CSc1ccc(CN(C)C(=O)CSCC(=O)Nc2cc(C)on2)cc1	6	106	14	100	48*	98	36	-2
Cc1cccc(N2CCN(C(=O)c3cc4cc(F)ccc4[nH]3)CC2)c1C	-6	96	-7	124	42*	103	27	5
C[C@@]12CCC=C[C@H]1[C@H](c1ccc3ccccc3c1Br)N(Cc1ccccc1)C2=O	-5	91	2	102	49*	96	50*	4	Fluor interf inh=>100
Cc1ccc(NC2=C(N3CCCCC3)C(=O)c3ccccc3C2=O)cc1	-1	96	-44	120	81*	95	95*	3	Fluor interf inh=>100
O=C(Oc1ccc[nH]c1=O)c1cc([N+](=O)[O-])cc([N+](=O)[O-])c1	10	89	-10	103	93*	96	12	6
COCC(C)N1C(=O)Cc2c1nc(N)c1c(N)nc(N3CCN(c4ccccc4F)CC3)c(C#N)c21 (stereo unspecified)	-8	89	-74	99	97*	97	25	5
O=C1CC(c2ccccc2)=C(c2ccccc2)C1c1ccccc1 (stereo unspecified)	x	x	x	113	x	x	x	x
O=C(CN1CCN(C(=O)c2cccs2)CC1)Nc1ccc(Br)cc1	-2	100	-14	x	6	99	x	x
SMILES	MEKK2mut PB1 HTS	MEKK2wt PB1 HTS	UBC13 inh	Pemphigus Ab inh	Apaf1 inhib	MEKK3 PB1 HTS	Apaf-1 inh conf2	Rh110 interf inh	others
C#CCOCCOCCOCCNc1nc(N2CCN(C(=O)[C@H](CC(N)=O)n3cc(C(N)[C@@H](C)CC)nn3)CC2)nc(N2CCN(C(=O)[C@H](CCCCN)n3cc([C@@H](N)CC(N)=O)nn3)CC2)n1 (stereo partly specified)	x	x	15	101	6	x	x	x
C[C@H](CO)N1C[C@H](C)[C@@H](CN(C)Cc2ccc(Cl)c(Cl)c2)Oc2c(NC(=O)CCC(F)(F)F)cccc2C1=O	x	x	7	98	46*	x	23	17
CCN(CC)CCN(C(=O)c1ccc2c(c1)CCCC2)c1nc2ccc(C)cc2s1	31*	148*	8	121	51*	108	11	7
O=C(Cc1cc(=O)[nH][nH]1)N/N=C/c1c(Cl)cccc1Cl	-4	92	4	109	64*!	89	5	-2
CN(C(=S)NC(=O)C1CC1)c1ccc(O)cc1	x	x	-9	100	-25	x	x	x
CC(=O)Nc1ccc(S(=O)(=O)Nc2nc3ccccc3nc2N2CCCC2)cc1	-21	84	-3	107	10	77	x	x
Cc1cc(=O)n(-c2ccc3ccccc3n2)[nH]1	4	99	-9	101	86*	103	4	4
CCN(Cc1ccccc1)C(=O)c1cccc(S(=O)(=O)N2CCN(c3ccc(F)cc3)CC2)c1	x	x	10	105	42*	x	39	0
Cc1cc(C)cc(NC(=O)CC2Oc3ccc(C)cc3NC2=O)c1 (stereo unspecified)	8	105	4	97	10	105	x	x
COC(=O)c1nn(-c2ccc(OC)cc2)c(=O)cc1NN	-4	101	-37	94	42*	103	37	3
Cc1cccc2sc(N(CCCN(C)C)C(=O)c3ccc(S(=O)(=O)N4CCc5ccccc5C4)cc3)nc12	51*	216*	39	131	63*	108	25	-6
N/C(=N\OC(=O)c1ccc(Cl)cc1Cl)c1cccnc1	-13	71	-5	87	76*	74	9	5
COc1cc(OC)c2c(-c3ccccc3)cc(=O)oc2c1C(CCN1CCOCC1)c1ccc(N(C)C)cc1 (stereo unspecified)	x	x	x	112	52*	x	11	-2
O=C(/C(=C(\[O-])c1ccccc1)[n+]1ccc2ccccc2c1)c1ccc(Cl)cc1	1	100	-6	107	14	98	x	x
Cc1cnc(NC(=O)CSc2ncc(-c3ccccc3)n2Cc2ccco2)s1	0	104	1	106	42*	101	21	11
COc1ccc(OCCNc2c([N+](=O)[O-])c(=O)oc3ccccc23)cc1	-1	104	-9	104	73*	105	87*	-2	Fluor interf inh=>100

Source: PubChem BioAssay
